M4 antag – CHRM4 antagonism in calcium assay. P08173. CHO-hM4 cells, ACh EC80, Fluo-8 calcium fluorescence. inhibition, % at 3 µM. 0.73% of 360,000 active. AID 624125;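 active means inhibition above its plate's cutoff, the mean inhibition of sample wells plus 3 SD, cut at about 27% in these data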;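 further: 0% = acetylcholine EC80 with DMSO and 100% = DMSO without agonist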
Target sequence (P08173 whole entry, looked up): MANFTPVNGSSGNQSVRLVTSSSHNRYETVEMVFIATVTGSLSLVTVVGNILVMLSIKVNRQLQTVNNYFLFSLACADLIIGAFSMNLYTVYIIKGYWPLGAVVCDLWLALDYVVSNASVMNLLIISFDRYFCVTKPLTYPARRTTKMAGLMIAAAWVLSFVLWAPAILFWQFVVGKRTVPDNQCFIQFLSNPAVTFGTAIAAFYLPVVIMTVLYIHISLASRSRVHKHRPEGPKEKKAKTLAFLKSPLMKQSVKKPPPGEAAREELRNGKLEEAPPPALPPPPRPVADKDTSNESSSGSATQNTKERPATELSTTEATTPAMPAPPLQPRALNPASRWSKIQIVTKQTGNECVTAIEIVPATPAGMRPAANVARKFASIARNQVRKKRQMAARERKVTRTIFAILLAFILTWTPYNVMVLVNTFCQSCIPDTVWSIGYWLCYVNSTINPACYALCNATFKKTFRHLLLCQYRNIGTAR
M5 PAM – positive allosteric modulators of human muscarinic M5 receptor | P08912 | CHO-K1 hM5, Fluo-8 calcium, ACh EC20 PAM; 0% = ACh EC20, 100% = ACh EC100 | activation, % at 3 µM | 0.3% of 360,000 active | AID 624038;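 active means activation above the run cutoff, the mean activation of all test compounds plus 3 SD, cut at about 18% in these data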
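Assay system: CHO-K1 hM5 cells. Also added: acetylcholine at EC20 concentration, added after compound. Dosing: 3 µM, single dose. Times: compound preincubation 140 s before EC20 acetylcholine addition. Signal: Fluo-8 calcium fluorescence. Measure: % activation relative to EC20 and EC100 ACh responses. Repeats: singlicate, one well per test compound.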
CHRM5 agonist – agonists of human muscarinic M5 receptor (CHRM5); P08912; CHO-K1 hM5 cells, Fluo-8 calcium fluorescence; 0% DMSO wells, 100% maximal acetylcholine response; activation, % at 3 µM; 0.19% of 360,000 active; AID 624037;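 active means activation above the run's mean over test compounds plus 3 SD, cut at about 23% in these data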;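 further: signal is peak over basal fluorescence ratio across the kinetic read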
M4 ag – agonists of human muscarinic M4 receptor (CHRM4); P08173; CHO-K1 hM4/Gqi5, Fluo-8 calcium fluorescence; vehicle 0%, full acetylcholine response 100%; activation, % at 3 µM; 0.14% of 360,000 active;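 active means activation above the run mean over all test wells plus 3 SD, cut at about 32% in these data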;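 further: peak over basal fluorescence ratio per well then scaled between controls; 0% = DMSO wells and 100% = acetylcholine at EC100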
M4 PAM – potentiates acetylcholine response at human M4 receptor; activation, % at 3 µM; CHO-K1 hM4/Gqi5, Fluo-8 calcium fluorescence, ACh EC20; 0% = ACh EC20, 100% = maximal ACh; P08173; 0.4% of 360,000 active;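 active means activation above its plate's cutoff, the mean activation of sample wells plus 3 SD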
CHRM5 antagonist – CHRM5 antagonism in calcium assay. P08912. CHO-hM5 cells, Fluo-8 calcium fluorescence, ACh EC80. 0.59% of 360,000 active. AID 624040. inhibition, % at 3 µM;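 active means inhibition above a per-plate cutoff, the mean of that plate's test compounds plus 3 SD, cut at about 27% in these data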;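 further: 0% = acetylcholine EC80 with DMSO and 100% = DMSO without agonist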
* = called active by the depositor. Shown are actives, neighbours in structure and some others; about 1.8% of the full set was active somewhere.

SMILES | M4 antag | M5 PAM | CHRM5 agonist | M4 ag | M4 PAM | CHRM5 antagonist
COC(=O)C1=C(c2ccc(F)cc2OCc2ccccc2)C[C@@H]2CC[C@H]1N2C(=O)N1CCC(O)(c2ccc(Cl)cc2)CC1 | -4 | -4 | 2 | 2 | 13 | 8
COc1ccc(NS(=O)(=O)c2ccc(OCC(=O)N3CCN(C)CC3)cc2)cc1Cl | -10 | -3 | -4 | 3 | 1 | -3
O=C1NC(=O)C(=Cc2ccc(-c3ccc(Cl)cc3)o2)C(=O)N1 | -4 | 22* | -2 | 1 | 17 | -12
CCOC(=O)C1(CCOc2ccccc2)CCN(C(C)CSC)CC1 (configuration not stated) | 7 | -16 | -8 | 2 | -11 | 13
Cc1ccc2nc(-c3ccc(CN4CCC(n5c(=O)[nH]c6ccccc65)CC4)cc3)c(-c3ccccc3)nc2c1 | 11 | -16 | 27* | 12 | -5 | 11
COc1ccc(CCN)cc1OC | 8 | -4 | 1 | 0 | -7 | 5
COC(=O)C1=C(C(=O)OC)C2OC1c1cc3ccccc3cc12 | 96* | -7 | 0 | 14 | -10 | 17
CN1CCN(c2ccc([N+](=O)[O-])c(Sc3ccccn3)c2)CC1 | -14 | 28* | -16 | 1 | 24 | -13
CCN1C(=O)CC(=O)N(CC)C1=S | -14 | -2 | 3 | 1 | 6 | 0
O=C1CC23c4ccccc4N4C(=O)CC5OCC=C6CN1C2CC6C5C43 (configuration not stated) | 3 | -10 | 0 | 1 | 2 | 12
COC1CC2C=C(C)C=CC=CC(=O)NC(c3ccccc3)CC=CCCC(O)CC(=O)C2=C1O (configuration not stated) | 87* | -20 | 16 | 21 | -14 | 54*
O=c1cccc2n1CC1CNC[C@H]2C1 | -5 | 0 | 0 | 0 | -3 | 5
C[C@]12CCC3C(CC[C@H]4C[C@@H](O)CC[C@]34C)[C@H]1C=CC2=O (some centres not stated) | -16 | 1 | 0 | 2 | 15* | 4
COc1ccc(CNCCc2c(C)[nH]c3ccc(OC(F)(F)F)cc23)c(OC)c1 | 29* | -21 | 22 | 40* | -12 | 32*
COc1ccc(C(=O)C2CCCN(CC3CCCCC3)C2)cc1OC (configuration not stated) | 34* | -7 | -3 | 1 | -11 | 4
O=c1[nH]c2ccccc2n1C1CCN(C(CCc2ccccc2)c2nnnn2Cc2ccccc2)CC1 (configuration not stated) | 21 | -14 | 9 | 20 | -8 | 6
CCCC(CCC)C(=O)OC[N+](C)(C)CCOC(=O)C(O)(c1ccccc1)C1CCCC1 (configuration not stated) | 97* | -19 | -11 | 1 | -20 | 99*
Cc1[nH]c2ccccc2c1CCN | -6 | 19* | -3 | 2 | 1 | 9
CN1C(=O)C(Cc2cccc3ccccc23)C(=O)N(C)C1=O | 8 | -3 | -2 | 0 | 0 | -2
O=[N+]([O-])c1ccc(N2CCCNCC2)c2ncccc12 | 27* | -32 | -19 | 1 | -48 | 29*
COC(=O)C1=C(C)NC(=S)NC1c1ccc(N(CCCl)CCCl)cc1Cl (configuration not stated) | -6 | 18* | 9 | -1 | 9 | -28
Fc1ccc(C(OCCN2CCCC2)c2ccc(F)cc2)cc1 | 30* | -18 | -5 | 7 | -35 | 54*
N/C(=N/[N+](=O)[O-])N1CCN(C(=O)Oc2ccc([N+](=O)[O-])cc2)CC1 | 6 | -9 | 0 | 10 | -9 | 12
O=C1c2cccc(N3CCNCC3)c2C2CCCCN12 (configuration not stated) | -2 | 5 | -6 | -2 | -3 | -1
O=C(O)C(Br)CBr (configuration not stated) | -3 | -2 | 2 | -1 | -1 | 8
SMILES | M4 antag | M5 PAM | CHRM5 agonist | M4 ag | M4 PAM | CHRM5 antagonist
O=C(NC(=S)N1CC1)c1ccccc1 | -10 | 2 | 6 | 2 | 4 | 8
C[N+]1(C)[C@@H]2CC[C@H]1CC(OC(=O)C(CO)c1ccccc1)C2 (some centres not stated) | 99* | -18 | -2 | 1 | -18 | 99*
CCOC(=O)[C@]12Cc3cc4ccccc4cc3[C@H]1N(Cc1ccccc1)C(=O)c1ccccc12 | 4 | 1 | 0 | 0 | 2 | 8
c1ccc2c(c1)Sc1ccccc1N2CC1CN2CCC1CC2 (configuration not stated) | 98* | -19 | -1 | 1 | -16 | 98*
CCC(C#N)(CC)P(=S)(c1ccccc1)c1ccccc1 | -1 | -11 | -6 | -2 | -11 | 2
N#Cc1ccc(NC(=S)N2Cc3ccccc3-n3nncc3C2)cc1 | -4 | -3 | 3 | 4 | 0 | 0
C=Cc1cc(OC)c2c(c1)c(=O)oc1c2cc(OC)c2c(O)ccc(C3OC(C)C(O)C(C)(O)C3O)c21 (configuration not stated) | -7 | 2 | 0 | 0 | 8 | 9
Cc1cc2c(cc1C)NP(=S)(c1ccccc1)N2 | -3 | -8 | -3 | 4 | 0 | 5
O=C1NC(=O)N(c2ccccc2F)C(=O)/C1=C/c1ccc(Sc2nc3ccccc3[nH]2)o1 | 21 | -9 | 16 | 41* | -28 | 5
C[C@H](CO)N1C[C@H](C)[C@@H](CN(C)C(=O)Oc2ccccc2)OCc2cnnn2CCCC1=O | -3 | 1 | 1 | 1 | 0 | -3
COc1cc(C(=O)OC2C[C@H]3CC[C@@H](C2)N3)ccc1O (some centres not stated) | 38* | -8 | -8 | 0 | -16 | 2
C[C@]12CCC3C(CC[C@H]4C[C@@H](O)[C@H](O)C[C@]34C)C1CC[C@@H]2O (some centres not stated) | -19 | -10 | 5 | 15 | -6 | 4
O=c1[nH]c(=S)n(CCC2=CCCCC2)c(O)c1C=NCCCn1ccnc1 | 29* | -19 | -8 | -1 | -19 | 10
CC1CCC(NCCc2ccc3c(c2)OCO3)CC1 (configuration not stated) | 32* | -12 | -6 | 2 | -12 | -2
CC(C)(C)C(=O)OC[N+](C)(C)CCOC(=O)C(O)(c1ccccc1)C1CCCC1 (configuration not stated) | 99* | -34 | -14 | 0 | -24 | 99*
O=c1[nH]c2ccccc2n1C1CCN(C(c2cc3ccccc3o2)c2nnnn2Cc2ccccc2)CC1 (configuration not stated) | 20 | -17 | 7 | 23 | -11 | -2
CC(CC(C)(C)N1CC1)=NO | -4 | 2 | 1 | 1 | 0 | -6

High-throughput results (PubChem BioAssay)
